Data published in ChEMBL document CHEMBL1126560, “Endothelin-1 analogues substituted at both position 18 and 19: highly potent endothelin antagonists with no selectivity for either receptor subtype ETA or ETB” (J Med Chem, 1993).

Tests used:
Mus musculus = organism: Mus musculus; experiment: Compound induced increase in cystolic free ca+2 concentration in murine peritoneal macrophages was measured; assay type: functional
In short: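 Murine peritoneal macrophages from male ICR mice given ip 10% protease peptone 3 days before, adhered 1.5 h at 37 °C, fura-2 AM loaded (4 μM, 24 °C, 1.5 h). Fura-2 fluorescence ratio (340/380 nm excitation, 505 nm emission) at 37 °C. Compound at 100 nM; rise expressed as % of 100 nM ET-1 response.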

[1] = molecular target: T1, Endothelin receptor type B (Bos taurus, UniProt P28088); experiment: Tested for the competitive binding versus [125I]- ET-1 determined in bovine cerebrum membrane for Endothelin B receptor; assay type: cell membranes
T1 sequence (P28088 whole entry): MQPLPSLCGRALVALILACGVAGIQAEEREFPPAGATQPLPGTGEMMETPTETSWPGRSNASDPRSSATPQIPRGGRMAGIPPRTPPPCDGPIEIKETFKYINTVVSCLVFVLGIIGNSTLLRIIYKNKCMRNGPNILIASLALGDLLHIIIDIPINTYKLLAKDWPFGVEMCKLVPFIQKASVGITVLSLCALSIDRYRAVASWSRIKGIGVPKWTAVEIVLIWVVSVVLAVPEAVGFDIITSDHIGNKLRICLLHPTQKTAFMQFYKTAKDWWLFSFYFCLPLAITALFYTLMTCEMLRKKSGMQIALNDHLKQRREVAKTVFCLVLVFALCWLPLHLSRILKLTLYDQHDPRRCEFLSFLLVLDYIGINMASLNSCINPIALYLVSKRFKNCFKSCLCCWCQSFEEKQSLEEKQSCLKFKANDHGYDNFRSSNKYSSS
In short: (§1)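 Membranes (porcine cardiac ventricle at 12 μg/mL for ETA; bovine cerebrum at 150 μg/mL for ETB) in pH 7.2 Tris/EGTA/Mg acetate/0.1% BSA buffer with protease inhibitors. Incubated with 100 pM [125I]ET-1 and varied compound for 1 h at 25 °C, then filtered and counted by gamma counter. IC50 given as mean ± SEM of ≥3 determinations.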

Endothelin-1 receptor [2] = molecular target: T2, Endothelin-1 receptor (Sus scrofa, UniProt Q29010); experiment: Tested for the competitive binding versus [125I]- ET-1 determined in porcine cardiac ventricular membrane for Endothelin A receptor; in short: as §1
T2 sequence (Q29010 whole entry): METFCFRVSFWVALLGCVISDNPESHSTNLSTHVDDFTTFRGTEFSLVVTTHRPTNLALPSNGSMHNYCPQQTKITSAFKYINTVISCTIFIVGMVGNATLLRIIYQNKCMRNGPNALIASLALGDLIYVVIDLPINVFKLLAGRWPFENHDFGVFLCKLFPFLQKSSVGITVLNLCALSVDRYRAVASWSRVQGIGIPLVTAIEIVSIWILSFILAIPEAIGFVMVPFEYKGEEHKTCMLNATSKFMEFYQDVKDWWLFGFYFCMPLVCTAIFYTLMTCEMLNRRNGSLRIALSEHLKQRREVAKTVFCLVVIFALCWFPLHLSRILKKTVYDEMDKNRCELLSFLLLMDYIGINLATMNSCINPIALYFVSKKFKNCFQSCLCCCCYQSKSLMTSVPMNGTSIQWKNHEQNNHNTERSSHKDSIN

Endothelin-1 receptor [3] = molecular target: T2, Endothelin-1 receptor; experiment: ETA receptor antagonist activity was measured by inhibition of ET-1 induced vasoconstriction in isolated porcine coronary artery; assay type: functional, tissue-based; conditions: read-out: pA2 (converted)
In short: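 Porcine right coronary artery, endothelium-denuded 2 × 5-mm helical strips in Krebs-Henseleit, 95% O2-5% CO2, 37 °C, isometric tension. Compound added 15 min before cumulative ET-1. Tension normalized to 60 mM KCl. pA2 by van Rossum's method; n in parentheses.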

SMILES | [Ca2+] increase (Mus musculus) | IC50 [1] | IC50 (Endothelin-1 receptor [2]) | Kb (Endothelin-1 receptor [3])
CC[C@H](C)[C@H](NC(=O)[C@H](CC(=O)O)NC(=O)[C@H](CC(C)C)NC(=O)[C@H](Cc1c[nH]cn1)NC(=O)[C@@H]1CSSC[C@H](NC(=O)[C@H](CCC(=O)O)NC(=O)[C@H](CCCCN)NC(=O)[C@H](CC(=O)O)NC(=O)[C@H](CCSC)NC(=O)[C@H](CC(C)C)NC(=O)[C@H](CO)NC(=O)[C@H](CO)NC(=O)[C@@H]2CSSC[C@H](N)C(=O)N[C@@H](CO)C(=O)N2)C(=O)N[C@@H](C(C)C)C(=O)N[C@@H](Cc2ccc(O)cc2)C(=O)N[C@@H](Cc2ccccc2)C(=O)N1)C(=O)N[C@H](C(=O)N[C@@H](Cc1c[nH]c2ccccc12)C(=O)O)[C@@H](C)CC | 100 | – | – | –
CC[C@H](C)[C@H](NC(=O)[C@H](CC(C)C)NC(=O)[C@H](CC(=O)O)NC(=O)[C@H](CC(C)C)NC(=O)[C@H](Cc1c[nH]cn1)NC(=O)[C@@H]1CSSC[C@H](N)C(=O)N[C@@H](CO)C(=O)N[C@H]2CSSC[C@H](NC(=O)[C@H](CCC(=O)O)NC(=O)[C@H](CCCCN)NC(=O)[C@H](CC(=O)O)NC(=O)[C@H](CCSC)NC(=O)[C@H](CC(C)C)NC(=O)[C@H](CO)NC(=O)[C@H](CO)NC2=O)C(=O)N[C@@H](C(C)C)C(=O)N[C@@H](Cc2ccc(O)cc2)C(=O)N[C@@H](Cc2ccccc2)C(=O)N1)C(=O)N[C@@H](Cc1c[nH]c2ccccc12)C(=O)O | – | 0.17 nM | 0.75 nM | –
CC[C@H](C)[C@H](NC(=O)[C@@H](NC(=O)[C@H](CC(C)C)NC(=O)[C@H](Cc1c[nH]cn1)NC(=O)[C@@H]1CSSC[C@H](N)C(=O)N[C@@H](CO)C(=O)N[C@H]2CSSC[C@H](NC(=O)[C@H](CCC(=O)O)NC(=O)[C@H](CCCCN)NC(=O)[C@H](CC(=O)O)NC(=O)[C@H](CCSC)NC(=O)[C@H](CC(C)C)NC(=O)[C@H](CO)NC(=O)[C@H](CO)NC2=O)C(=O)N[C@@H](C(C)C)C(=O)N[C@@H](Cc2ccc(O)cc2)C(=O)N[C@@H](Cc2ccccc2)C(=O)N1)[C@@H](C)O)C(=O)N[C@H](C(=O)N[C@@H](Cc1c[nH]c2ccccc12)C(=O)O)[C@@H](C)CC | – | 0.33 nM | 0.19 nM | –
CC[C@H](C)[C@H](NC(=O)[C@H](CC(C)(C)C)NC(=O)[C@@H](NC(=O)[C@H](CC(C)C)NC(=O)[C@H](Cc1c[nH]cn1)NC(=O)[C@@H]1CSSC[C@H](N)C(=O)N[C@@H](CO)C(=O)N[C@H]2CSSC[C@H](NC(=O)[C@H](CCC(=O)O)NC(=O)[C@H](CCCCN)NC(=O)[C@H](CC(=O)O)NC(=O)[C@H](CCSC)NC(=O)[C@H](CC(C)C)NC(=O)[C@H](CO)NC(=O)[C@H](CO)NC2=O)C(=O)N[C@@H](C(C)C)C(=O)N[C@@H](Cc2ccc(O)cc2)C(=O)N[C@@H](Cc2ccccc2)C(=O)N1)[C@@H](C)O)C(=O)N[C@@H](Cc1c[nH]c2ccccc12)C(=O)O | 0 | – | – | –
CC[C@H](C)[C@H](NC(=O)[C@H](CC(=O)O)NC(=O)[C@H](CC(C)C)NC(=O)[C@H](Cc1cnc[nH]1)NC(=O)[C@@H]1CSSC[C@H](NC(=O)[C@H](CCC(=O)O)NC(=O)[C@H](CCCCN)NC(=O)[C@H](CC(=O)O)NC(=O)[C@H](CCSC)NC(=O)[C@H](CC(C)C)NC(=O)[C@H](CO)NC(=O)[C@H](CO)NC(=O)[C@@H]2CSSC[C@H](N)C(=O)N[C@@H](CO)C(=O)N2)C(=O)N[C@@H](C(C)C)C(=O)N[C@@H](Cc2ccc(O)cc2)C(=O)N[C@@H](Cc2ccccc2)C(=O)N1)C(=O)N[C@H](C(=O)N[C@@H](Cc1c[nH]c2ccccc12)C(=O)O)[C@@H](C)CC | – | 0.093 nM | 5.9 nM | –
CC[C@H](C)[C@H](NC(=O)[C@H](CC(C)C)NC(=O)[C@H](CC(C)C)NC(=O)[C@H](Cc1cnc[nH]1)NC(=O)[C@@H]1CSSC[C@H](N)C(=O)N[C@@H](CO)C(=O)N[C@H]2CSSC[C@H](NC(=O)[C@H](CCC(=O)O)NC(=O)[C@H](CCCCN)NC(=O)[C@H](CC(=O)O)NC(=O)[C@H](CCSC)NC(=O)[C@H](CC(C)C)NC(=O)[C@H](CO)NC(=O)[C@H](CO)NC2=O)C(=O)N[C@@H](C(C)C)C(=O)N[C@@H](Cc2ccc(O)cc2)C(=O)N[C@@H](Cc2ccccc2)C(=O)N1)C(=O)N[C@H](C(=O)N[C@@H](Cc1c[nH]c2ccccc12)C(=O)O)[C@@H](C)CC | – | 0.45 nM | 8.6 nM | 5010 nM
CC[C@H](C)[C@H](NC(=O)[C@H](CC(=O)O)NC(=O)[C@H](CC(C)C)NC(=O)[C@H](Cc1c[nH]cn1)NC(=O)[C@@H]1CSSC[C@H](N)C(=O)N[C@@H](CO)C(=O)N[C@H]2CSSC[C@H](NC(=O)[C@H](CCC(=O)O)NC(=O)[C@H](CCCCN)NC(=O)[C@H](CC(=O)O)NC(=O)[C@H](CCSC)NC(=O)[C@H](CC(C)C)NC(=O)[C@H](CO)NC(=O)[C@H](CO)NC2=O)C(=O)N[C@@H](C(C)C)C(=O)N[C@@H](Cc2ccc(O)cc2)C(=O)N[C@@H](Cc2ccccc2)C(=O)N1)C(=O)N[C@H](C(=O)N[C@@H](Cc1c[nH]c2ccccc12)C(=O)O)[C@@H](C)CC [ENDOTHELIN] | 100 | 0.12 nM | 0.15 nM | –
CC[C@H](C)[C@H](NC(=O)[C@H](CC1CCCCC1)NC(=O)[C@@H](NC(=O)[C@H](CC(C)C)NC(=O)[C@H](Cc1c[nH]cn1)NC(=O)[C@@H]1CSSC[C@H](N)C(=O)N[C@@H](CO)C(=O)N[C@H]2CSSC[C@H](NC(=O)[C@H](CCC(=O)O)NC(=O)[C@H](CCCCN)NC(=O)[C@H](CC(=O)O)NC(=O)[C@H](CCSC)NC(=O)[C@H](CC(C)C)NC(=O)[C@H](CO)NC(=O)[C@H](CO)NC2=O)C(=O)N[C@@H](C(C)C)C(=O)N[C@@H](Cc2ccc(O)cc2)C(=O)N[C@@H](Cc2ccccc2)C(=O)N1)[C@@H](C)O)C(=O)N[C@@H](Cc1c[nH]c2ccccc12)C(=O)O [listing 1 of 2 here] | 10 | – | – | –
CC[C@H](C)[C@H](NC(=O)[C@H](CC(C)C)NC(=O)[C@@H](NC(=O)[C@H](CC(C)C)NC(=O)[C@H](Cc1c[nH]cn1)NC(=O)[C@@H]1CSSC[C@H](N)C(=O)N[C@@H](CO)C(=O)N[C@H]2CSSC[C@H](NC(=O)[C@H](CCC(=O)O)NC(=O)[C@H](CCCCN)NC(=O)[C@H](CC(=O)O)NC(=O)[C@H](CCSC)NC(=O)[C@H](CC(C)C)NC(=O)[C@H](CO)NC(=O)[C@H](CO)NC2=O)C(=O)N[C@@H](C(C)C)C(=O)N[C@@H](Cc2ccc(O)cc2)C(=O)N[C@@H](Cc2ccccc2)C(=O)N1)[C@@H](C)O)C(=O)N[C@@H](Cc1c[nH]c2ccccc12)C(=O)O [listing 1 of 2 here] | 28 | – | – | –
CC[C@H](C)[C@H](NC(=O)[C@H](CC(C)C)NC(=O)[C@@H](NC(=O)[C@H](CC(C)C)NC(=O)[C@H](Cc1c[nH]cn1)NC(=O)[C@@H]1CSSC[C@H](N)C(=O)N[C@@H](CO)C(=O)N[C@H]2CSSC[C@H](NC(=O)[C@H](CCC(=O)O)NC(=O)[C@H](CCCCN)NC(=O)[C@H](CC(=O)O)NC(=O)[C@H](CCSC)NC(=O)[C@H](CC(C)C)NC(=O)[C@H](CO)NC(=O)[C@H](CO)NC2=O)C(=O)N[C@@H](C(C)C)C(=O)N[C@@H](Cc2ccc(O)cc2)C(=O)N[C@@H](Cc2ccccc2)C(=O)N1)[C@@H](C)O)C(=O)N[C@@H](Cc1c[nH]c2ccccc12)C(=O)O [listing 2 of 2 here] | – | 0.17 nM | 0.42 nM | 20 nM
CC[C@H](C)[C@H](NC(=O)[C@H](CC1CCCCC1)NC(=O)[C@@H](NC(=O)[C@H](CC(C)C)NC(=O)[C@H](Cc1c[nH]cn1)NC(=O)[C@@H]1CSSC[C@H](N)C(=O)N[C@@H](CO)C(=O)N[C@H]2CSSC[C@H](NC(=O)[C@H](CCC(=O)O)NC(=O)[C@H](CCCCN)NC(=O)[C@H](CC(=O)O)NC(=O)[C@H](CCSC)NC(=O)[C@H](CC(C)C)NC(=O)[C@H](CO)NC(=O)[C@H](CO)NC2=O)C(=O)N[C@@H](C(C)C)C(=O)N[C@@H](Cc2ccc(O)cc2)C(=O)N[C@@H](Cc2ccccc2)C(=O)N1)[C@@H](C)O)C(=O)N[C@@H](Cc1c[nH]c2ccccc12)C(=O)O [listing 2 of 2 here] | – | 0.42 nM | 0.61 nM | 20 nM
